From ChEMBL document CHEMBL1817572, “New, potent, selective, and short-acting peptidic V1a receptor agonists” (J Med Chem, 2011)
Numbered stars: 1 amine (or outer) side, 2 acyl side, 3 side chain; on linkers, the order of the positions; unused ones are H or OH. Bridge positions count the residues as written; N and C are the ends. Square brackets hold non-standard residues; d marks the D form. Peptide text beside a SMILES is read from it. X5 = CC(C)CCNCCC[C@H](N[*:1])C(=O)[*:2]; Ala(2-furyl) = N[C@@H](Cc1ccco1)C(=O)O; X4 = CONC(=O)CC[C@H](N[*:1])C(=O)[*:2]; Orn(iPr) = CC(C)NCCC[C@H](N)C(=O)O; Dab(iPr) = CC(C)NCC[C@H](N)C(=O)O; 3Pal = N[C@@H](Cc1cccnc1)C(=O)O; 2Thi = N[C@@H](Cc1cccs1)C(=O)O; 3Thi = N[C@@H](Cc1ccsc1)C(=O)O; Aad = N[C@@H](CCCC(=O)O)C(=O)O; Orn = NCCC[C@H](N)C(=O)O; Dab = NCC[C@H](N)C(=O)O; Ac4c = NC1(C(=O)O)CCC1; Dap = NC[C@H](N)C(=O)O

Key:
[1] = biological target: Vasopressin V1a/V2 (Homo sapiens) (UniProt P30518+P37288); assay: Selectivity ratio of EC50 for human vasopressin V2 receptor to EC50 for human vasopressin V1a receptor
Chain of Vasopressin V1a/V2 (Homo sapiens) (P30518 whole entry, looked up): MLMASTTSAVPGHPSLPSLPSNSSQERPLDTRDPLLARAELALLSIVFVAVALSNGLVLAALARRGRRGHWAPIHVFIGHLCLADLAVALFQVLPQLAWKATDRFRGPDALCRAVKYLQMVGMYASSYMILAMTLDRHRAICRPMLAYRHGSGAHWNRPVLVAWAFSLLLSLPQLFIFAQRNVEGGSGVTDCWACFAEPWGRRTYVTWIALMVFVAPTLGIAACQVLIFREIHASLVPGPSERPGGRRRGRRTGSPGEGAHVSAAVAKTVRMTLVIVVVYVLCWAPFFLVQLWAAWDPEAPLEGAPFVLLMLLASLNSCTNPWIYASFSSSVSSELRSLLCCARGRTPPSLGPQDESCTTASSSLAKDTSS
Chain of Vasopressin V1a/V2 (Homo sapiens) (P37288 whole entry, looked up): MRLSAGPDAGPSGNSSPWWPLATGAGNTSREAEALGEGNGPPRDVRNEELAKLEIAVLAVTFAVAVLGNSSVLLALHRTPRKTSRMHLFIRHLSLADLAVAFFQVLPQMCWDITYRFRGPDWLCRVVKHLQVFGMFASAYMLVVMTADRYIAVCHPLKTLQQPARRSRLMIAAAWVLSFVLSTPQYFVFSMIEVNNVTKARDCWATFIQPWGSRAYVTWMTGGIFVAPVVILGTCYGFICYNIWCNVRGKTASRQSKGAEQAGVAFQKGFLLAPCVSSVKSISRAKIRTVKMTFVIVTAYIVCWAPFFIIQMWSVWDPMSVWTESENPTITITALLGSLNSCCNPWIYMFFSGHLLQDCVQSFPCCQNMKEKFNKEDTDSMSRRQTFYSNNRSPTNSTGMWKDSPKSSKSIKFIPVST

Vasopressin V1a receptor = Vasopressin V1a receptor (Homo sapiens, UniProt P37288); assay: Agonist activity at recombinant human vasopressin V1a receptor expressed in HEK293 cells by luciferase reporter gene assay; assay type: functional, cell-based; conditions: read-out: EC50
Chain of Vasopressin V1a receptor (P37288 whole entry): as the sequence (P37288 whole entry, looked up) above

Vasopressin V1b receptor = biological target: T1, Vasopressin V1b receptor (Homo sapiens, UniProt P47901); assay: Agonist activity at recombinant human vasopressin V1b receptor expressed in Flp-In-293 cells by luciferase reporter gene assay; assay type: functional, cell-based; conditions: read-out: EC50
T1 sequence (P47901 whole entry): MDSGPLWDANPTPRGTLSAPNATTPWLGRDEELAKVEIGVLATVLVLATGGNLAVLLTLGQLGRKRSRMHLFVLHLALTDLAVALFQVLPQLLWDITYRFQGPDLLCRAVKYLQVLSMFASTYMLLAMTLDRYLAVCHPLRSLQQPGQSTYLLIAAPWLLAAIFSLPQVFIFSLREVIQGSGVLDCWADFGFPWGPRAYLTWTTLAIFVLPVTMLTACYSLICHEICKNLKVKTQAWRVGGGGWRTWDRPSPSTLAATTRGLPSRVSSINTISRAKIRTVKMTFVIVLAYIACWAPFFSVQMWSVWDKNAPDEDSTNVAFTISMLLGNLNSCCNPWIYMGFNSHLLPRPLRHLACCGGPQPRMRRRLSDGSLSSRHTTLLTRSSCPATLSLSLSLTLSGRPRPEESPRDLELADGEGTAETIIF
Outline: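 Reporter gene assays in HEK293 cells transiently cotransfected with V1a (human or rat) or human V2 receptor vector plus NFAT-luciferase (V1a) or CRE-luciferase (V2) reporter; V1b in Flp-In-293 stably expressing receptor, OT in CHO-K1 stably expressing receptor, both transiently transfected with NFAT-luciferase. Two days post-transfection, peptides added for 5 h at 37 °C, lysis with luciferin, luminescence read.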

Vasopressin V2 receptor = Vasopressin V2 receptor (Homo sapiens, UniProt P30518); assay: Agonist activity at recombinant human vasopressin V2 receptor expressed in HEK293 cells by luciferase reporter gene assay; assay type: functional, cell-based
Chain of Vasopressin V2 receptor (P30518 whole entry): as the sequence (P30518 whole entry, looked up) above

Oxytocin receptor = biological target: T2, Oxytocin receptor (Homo sapiens, UniProt P30559); assay: Agonist activity at human OT receptor expressed in CHO-K1 cells by luciferase reporter gene assay; assay type: functional, cell-based
T2 sequence (P30559 whole entry): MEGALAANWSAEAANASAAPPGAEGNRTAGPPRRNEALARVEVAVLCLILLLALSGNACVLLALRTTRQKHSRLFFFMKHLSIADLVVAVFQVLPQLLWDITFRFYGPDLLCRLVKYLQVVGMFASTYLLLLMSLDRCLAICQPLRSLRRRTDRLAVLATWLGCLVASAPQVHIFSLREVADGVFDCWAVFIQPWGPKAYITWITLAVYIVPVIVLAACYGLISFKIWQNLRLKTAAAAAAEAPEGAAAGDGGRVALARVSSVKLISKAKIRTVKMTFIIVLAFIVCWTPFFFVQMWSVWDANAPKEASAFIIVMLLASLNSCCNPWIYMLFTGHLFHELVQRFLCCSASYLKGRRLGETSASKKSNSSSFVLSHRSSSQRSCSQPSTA

Homo sapiens [2] = species: Homo sapiens; assay: Selectivity ratio of EC50 for human vasopressin V1b receptor to EC50 for human vasopressin V1a receptor
Homo sapiens [3] = species: Homo sapiens; assay: Selectivity ratio of EC50 for human oxytocin receptor to EC50 for human vasopressin V1a receptor

| Structure (SMILES) | Ratio EC50 [1] | EC50 (Vasopressin V1a receptor) | EC50 (Vasopressin V1b receptor) | EC50 (Vasopressin V2 receptor; read-out: EC50) | EC50 (Oxytocin receptor; cho-k1, read-out: EC50) | EC50 (Oxytocin receptor; read-out: pEC50 (converted)) | Ratio EC50 (Homo sapiens [2]) | Ratio EC50 (Homo sapiens [3]) | EC50 (Oxytocin receptor; read-out: EC50) | EC50 (Vasopressin V2 receptor; hek293, read-out: EC50) | EC50 (Vasopressin V2 receptor; read-out: pEC50 (converted)) |
| --- | --- | --- | --- | --- | --- | --- | --- | --- | --- | --- | --- |
| CC[C@H](C)[C@@H]1NC(=O)[C@H](Cc2ccccc2)NC(=O)[C@@H](N)CSSC[C@@H](C(=O)N2CCC[C@H]2C(=O)N[C@@H](CN)C(=O)NCC(N)=O)NC(=O)[C@H](CC(N)=O)NC(=O)[C@H](CCC(N)=O)NC1=O (H-CFIQNCP[Dap]G-NH2; disulfide 1-6) | 24 | 30 nM | 210 nM | 0.72 µM | > 10 µM | > 10 µM | 7 | > 330 | – | – | – |
| CC[C@H](C)[C@@H]1NC(=O)[C@H](Cc2ccccc2)NC(=O)[C@@H](N)CSSC[C@@H](C(=O)N2CCC[C@H]2C(=O)N[C@@H](CCCNCCC(C)C)C(=O)NCC(N)=O)NC(=O)[C@H](CC(N)=O)NC(=O)[C@H](CCC(N)=O)NC1=O (H-CFIQNCP[X5]G-NH2; disulfide 1-6) | 230 | 0.82 nM | 100 nM | 0.19 µM | – | – | 120 | 53 | 0.044 µM | – | – |
| CC[C@H](C)[C@@H]1NC(=O)[C@H](Cc2cccs2)NC(=O)[C@@H](N)CSSC[C@@H](C(=O)N2CCC[C@H]2C(=O)N[C@@H](CCCNC(C)C)C(=O)NCC(N)=O)NC(=O)[C@H](CC(N)=O)NC(=O)[C@H](CC(N)=O)NC1=O (H-C[2Thi]INNCP[Orn(iPr)]G-NH2; disulfide 1-6) | > 710 | 14 nM | 260 nM | – | – | – | 18 | 61 | 0.86 µM | > 10 µM | > 10 µM |
| CC[C@H](C)[C@@H]1NC(=O)[C@H](Cc2cccnc2)NC(=O)[C@@H](N)CSSC[C@@H](C(=O)N2CCC[C@H]2C(=O)N[C@@H](CCN)C(=O)NCC(N)=O)NC(=O)[C@H](CC(N)=O)NC(=O)[C@H](CCC(N)=O)NC1=O (H-C[3Pal]IQNCP[Dab]G-NH2; disulfide 1-6) | > 330 | 30 nM | 200 nM | – | > 10 µM | > 10 µM | 6.6 | > 330 | – | > 10 µM | > 10 µM |
| CC[C@H](C)[C@@H]1NC(=O)[C@H](Cc2ccsc2)NC(=O)[C@@H](N)CSSC[C@@H](C(=O)N2CCC[C@H]2C(=O)N[C@@H](CCN)C(=O)NCC(N)=O)NC(=O)[C@H](CC(N)=O)NC(=O)[C@H](CC(N)=O)NC1=O (H-C[3Thi]INNCP[Dab]G-NH2; disulfide 1-6) | > 1300 | 7.4 nM | 380 nM | – | > 10 µM | > 10 µM | 51 | > 1300 | – | > 10 µM | > 10 µM |
| CC[C@H](C)[C@@H]1NC(=O)C2(CCC2)NC(=O)[C@@H](N)CSSC[C@@H](C(=O)N2CCC[C@H]2C(=O)N[C@@H](CCN)C(=O)NCC(N)=O)NC(=O)[C@H](CC(N)=O)NC(=O)[C@H](CC(N)=O)NC1=O (H-C[Ac4c]INNCP[Dab]G-NH2; disulfide 1-6) | > 830 | 12 nM | 120 nM | – | > 10 µM | > 10 µM | 10 | > 830 | – | > 10 µM | > 10 µM |

Further lines, results first:

| Ratio EC50 [1] | EC50 (Vasopressin V1a receptor) | EC50 (Vasopressin V1b receptor) | EC50 (Vasopressin V2 receptor; read-out: EC50) | EC50 (Oxytocin receptor; cho-k1, read-out: EC50) | EC50 (Oxytocin receptor; read-out: pEC50 (converted)) | Ratio EC50 (Homo sapiens [2]) | Ratio EC50 (Homo sapiens [3]) | EC50 (Oxytocin receptor; read-out: EC50) | EC50 (Vasopressin V2 receptor; hek293, read-out: EC50) | EC50 (Vasopressin V2 receptor; read-out: pEC50 (converted)) | Structure (SMILES) |
| --- | --- | --- | --- | --- | --- | --- | --- | --- | --- | --- | --- |
| 61 | 18 nM | 960 nM | 1.1 µM | > 10 µM | > 10 µM | 53 | > 550 | – | – | – | CC[C@H](C)[C@@H]1NC(=O)[C@H](Cc2ccccc2)NC(=O)[C@@H](N)CSSC[C@@H](C(=O)N2CCC[C@H]2C(=O)N[C@@H](CCNC(C)C)C(=O)NCC(N)=O)NC(=O)[C@H](CC(N)=O)NC(=O)[C@H](CCCC(N)=O)NC1=O (H-CFI[Aad](NH2)NCP[Dab(iPr)]G-NH2; disulfide 1-6) |
| 1500 | 1.1 nM | 28 nM | 1.7 µM | > 10 µM | > 10 µM | 25 | > 9000 | – | – | – | CC[C@H](C)[C@@H]1NC(=O)[C@H](Cc2ccccc2)NC(=O)[C@@H](N)CSSC[C@@H](C(=O)N2CCC[C@H]2C(=O)N[C@@H](CCCN)C(=O)NCC(N)=O)NC(=O)[C@H](CC(N)=O)NC(=O)[C@H](CCC(=O)NOC)NC1=O (H-CFI[X4]NCP[Orn]G-NH2; disulfide 1-6) |
| > 830 | 12 nM | 510 nM | – | > 10 µM | > 10 µM | 42 | > 830 | – | > 10 µM | > 10 µM | CC[C@H](C)[C@@H]1NC(=O)[C@H](Cc2cccs2)NC(=O)[C@@H](N)CSSC[C@@H](C(=O)N2CCC[C@H]2C(=O)N[C@@H](CCN)C(=O)NCC(N)=O)NC(=O)[C@H](CC(N)=O)NC(=O)[C@H](CC(N)=O)NC1=O (H-C[2Thi]INNCP[Dab]G-NH2; disulfide 1-6) |
| > 660 | 15 nM | 220 nM | – | > 10 µM | > 10 µM | 14 | > 660 | – | > 10 µM | > 10 µM | CC[C@H](C)[C@@H]1NC(=O)[C@H](Cc2cccs2)NC(=O)[C@@H](N)CSSC[C@@H](C(=O)N2CCC[C@H]2C(=O)N[C@@H](CCCN)C(=O)NCC(N)=O)NC(=O)[C@H](CC(N)=O)NC(=O)[C@H](CC(N)=O)NC1=O (H-C[2Thi]INNCP[Orn]G-NH2; disulfide 1-6) |
| > 1300 | 7.3 nM | 350 nM | – | > 10 µM | > 10 µM | 47 | > 1300 | – | > 10 µM | > 10 µM | CC[C@H](C)[C@@H]1NC(=O)[C@H](Cc2ccsc2)NC(=O)[C@@H](N)CSSC[C@@H](C(=O)N2CCC[C@H]2C(=O)N[C@@H](CCCN)C(=O)NCC(N)=O)NC(=O)[C@H](CC(N)=O)NC(=O)[C@H](CC(N)=O)NC1=O (H-C[3Thi]INNCP[Orn]G-NH2; disulfide 1-6) |
| > 1200 | 7.9 nM | 110 nM | – | > 10 µM | > 10 µM | 13 | > 1200 | – | > 10 µM | > 10 µM | CC[C@H](C)[C@@H]1NC(=O)C2(CCC2)NC(=O)[C@@H](N)CSSC[C@@H](C(=O)N2CCC[C@H]2C(=O)N[C@@H](CCCN)C(=O)NCC(N)=O)NC(=O)[C@H](CC(N)=O)NC(=O)[C@H](CC(N)=O)NC1=O (H-C[Ac4c]INNCP[Orn]G-NH2; disulfide 1-6) |
| > 660 | 15 nM | 1800 nM | – | – | – | 120 | 64 | 0.97 µM | > 10 µM | > 10 µM | CC[C@H](C)[C@@H]1NC(=O)[C@H](Cc2ccco2)NC(=O)[C@@H](N)CSSC[C@@H](C(=O)N2CCC[C@H]2C(=O)N[C@@H](CCCNC(C)C)C(=O)NCC(N)=O)NC(=O)[C@H](CC(N)=O)NC(=O)[C@H](CC(N)=O)NC1=O (H-C[Ala(2-furyl)]INNCP[Orn(iPr)]G-NH2; disulfide 1-6) |
| > 1000 | 10 nM | 530 nM | – | > 10 µM | > 10 µM | 53 | > 1000 | – | > 10 µM | > 10 µM | CC[C@H](C)[C@@H]1NC(=O)[C@H](Cc2ccco2)NC(=O)[C@@H](N)CSSC[C@@H](C(=O)N2CCC[C@H]2C(=O)N[C@@H](CCCN)C(=O)NCC(N)=O)NC(=O)[C@H](CC(N)=O)NC(=O)[C@H](CC(N)=O)NC1=O (H-C[Ala(2-furyl)]INNCP[Orn]G-NH2; disulfide 1-6) |
| 150 | 2.2 nM | 210 nM | 0.33 µM | – | – | 95 | 47 | 0.105 µM | – | – | CC[C@H](C)[C@@H]1NC(=O)[C@H](Cc2ccco2)NC(=O)[C@@H](N)CSSC[C@@H](C(=O)N2CCC[C@H]2C(=O)N[C@@H](CCN)C(=O)NCC(N)=O)NC(=O)[C@H](CC(N)=O)NC(=O)[C@H](CCC(N)=O)NC1=O (H-C[Ala(2-furyl)]IQNCP[Dab]G-NH2; disulfide 1-6) |
